Test results taken from ChEMBL document CHEMBL3272047, “3-N-Substituted aminomethyl derivatives of rifamycin SV. A convenient method of synthesis, cyclization of certain derivatives, and anticellular and antiviral activities of several derivatives” (J Med Chem, 1977).

Legend:
[1] = tested on: Moloney murine sarcoma virus; test: Antiviral activity against Moloney murine sarcoma virus infected in mouse 3T3-FL cells assessed as inhibition of cellular focal transformation at highest nontoxic concentration after 5 days by microscopic analysis relative to control; assay type: functional
Method in brief: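 3T3FL cells seeded 1×10^5/dish in McCoy's 5A with 10% fetal calf serum, incubated overnight, primed with 25 µg/mL DEAE-dextran 20 min at room temperature, infected with ~100 FFU Moloney MSV (1 h adsorption, 37 °C); drug medium (0.25% Me2SO final) added, 5 days 37 °C without medium change; foci counted microscopically versus parallel control cultures.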

[2] = Cytotoxicity against mouse 3T3-FL cells after 24 to 120 hrs; assay type: cell-based; conditions: read-out: MNTD>75
Method in brief: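 Uninfected 3T3 cells exposed to drug (0.25% Me2SO final, matched controls); triplicate plates counted at 24, 48, 96 and 120 h to build growth curves. Highest nontoxic level defined as logarithmic growth rate ≥75% of untreated and total growth after 5 days ≥75% of control.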

SMILES	inhibition (INH) [1]	MNTC [2]
CO[C@H]1/C=C/O[C@@]2(C)Oc3c(C)c(O)c4c(O)c5c(c(O)c4c3C2=O)CN(C)C(=N5)/C(C)=C\C=C\[C@H](C)[C@H](O)[C@@H](C)[C@@H](O)[C@@H](C)[C@H](OC(C)=O)[C@@H]1C	0%	1400 nM
CNCc1c2c(O)c3c(O)c(C)c4c(c3c1O)C(=O)[C@@](C)(O/C=C/[C@H](OC)[C@@H](C)[C@@H](OC(C)=O)[C@H](C)[C@H](O)[C@H](C)[C@@H](O)[C@@H](C)/C=C/C=C(/C)C(=O)N2)O4	14%	1400 nM
CO[C@H]1/C=C/O[C@@]2(C)Oc3c(C)c(O)c4c(O)c(c(CN)c(O)c4c3C2=O)NC(=O)/C(C)=C\C=C\[C@H](C)[C@H](O)[C@@H](C)[C@@H](O)[C@@H](C)[C@H](OC(C)=O)[C@@H]1C	0%	1400 nM
CCCNCc1c2c(O)c3c(O)c(C)c4c(c3c1O)C(=O)[C@@](C)(O/C=C/[C@H](OC)[C@@H](C)[C@@H](OC(C)=O)[C@H](C)[C@H](O)[C@H](C)[C@@H](O)[C@@H](C)/C=C/C=C(/C)C(=O)N2)O4	10%	1300 nM
CO[C@H]1/C=C/O[C@@]2(C)Oc3c(C)c(O)c4c(O)c5c(c(O)c4c3C2=O)CNC(=N5)/C(C)=C\C=C\[C@H](C)[C@H](O)[C@@H](C)[C@@H](O)[C@@H](C)[C@H](OC(C)=O)[C@@H]1C	26%	1400 nM
